Key:
[1] = target: T1, rat recombinant μ-opioid receptor (Rattus norvegicus, UniProt P33535); assay: radioligand displacement, [3H]-DAMGO; type: binding
[2] = target: T2, rat recombinant κ-opioid receptor (Rattus norvegicus, UniProt P34975); assay: […]-GTPγS binding functional assay; type: biochemical
[3] = target: T1, rat recombinant μ-opioid receptor; assay: […]-GTPγS binding functional assay; type: biochemical
[4] = target: T3, recombinant human δ-opioid receptor (Homo sapiens, UniProt P41143); assay: […]-GTPγS binding functional assay; type: biochemical
T3 sequence (P41143 whole entry): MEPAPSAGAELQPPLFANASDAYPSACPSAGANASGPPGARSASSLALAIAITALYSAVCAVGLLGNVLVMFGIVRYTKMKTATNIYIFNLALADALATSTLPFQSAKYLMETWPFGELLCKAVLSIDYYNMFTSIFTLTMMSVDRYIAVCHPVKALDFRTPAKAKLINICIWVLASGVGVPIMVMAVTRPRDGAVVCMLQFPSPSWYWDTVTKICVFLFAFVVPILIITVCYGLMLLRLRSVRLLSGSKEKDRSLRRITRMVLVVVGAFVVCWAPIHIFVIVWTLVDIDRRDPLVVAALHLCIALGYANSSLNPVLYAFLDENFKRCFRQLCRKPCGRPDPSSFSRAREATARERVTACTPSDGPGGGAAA

[5] = target: T3, recombinant human δ-opioid receptor; assay: radioligand displacement, [3H]-DADLE; type: binding
[6] = target: T4, recombinant human μ-opioid receptor (Homo sapiens, UniProt P35372); assay: radioligand displacement, [3H]-DAMGO; type: binding
T4 sequence (P35372 whole entry): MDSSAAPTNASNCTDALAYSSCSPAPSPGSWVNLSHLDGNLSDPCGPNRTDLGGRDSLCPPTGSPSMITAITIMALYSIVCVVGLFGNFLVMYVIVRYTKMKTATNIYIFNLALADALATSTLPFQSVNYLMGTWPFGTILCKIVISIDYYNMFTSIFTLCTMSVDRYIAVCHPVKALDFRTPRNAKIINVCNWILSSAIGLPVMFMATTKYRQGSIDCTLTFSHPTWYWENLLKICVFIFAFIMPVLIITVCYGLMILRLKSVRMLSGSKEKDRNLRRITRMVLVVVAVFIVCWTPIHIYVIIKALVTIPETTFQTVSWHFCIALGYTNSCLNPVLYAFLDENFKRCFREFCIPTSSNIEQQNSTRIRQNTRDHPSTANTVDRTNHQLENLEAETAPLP

[7] = target: T5, rat recombinant δ-opioid receptor (Rattus norvegicus, UniProt P33533); assay: […]-GTPγS binding functional assay; type: biochemical; conditions: antagonist mode, against agonist
T5 sequence (P33533 whole entry): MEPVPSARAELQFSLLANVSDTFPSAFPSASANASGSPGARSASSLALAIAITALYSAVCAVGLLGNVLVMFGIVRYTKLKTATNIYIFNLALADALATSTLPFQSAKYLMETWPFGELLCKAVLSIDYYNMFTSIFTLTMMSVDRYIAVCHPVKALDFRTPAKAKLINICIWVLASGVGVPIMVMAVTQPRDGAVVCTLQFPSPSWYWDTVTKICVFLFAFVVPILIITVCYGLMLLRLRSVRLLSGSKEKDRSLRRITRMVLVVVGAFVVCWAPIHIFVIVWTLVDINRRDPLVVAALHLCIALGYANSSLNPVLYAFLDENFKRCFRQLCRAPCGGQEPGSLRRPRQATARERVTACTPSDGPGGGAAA

[8] = target: T6, recombinant human κ-opioid receptor (Homo sapiens, UniProt P41145); assay: […]-GTPγS binding functional assay; type: biochemical
T6 sequence (P41145 whole entry): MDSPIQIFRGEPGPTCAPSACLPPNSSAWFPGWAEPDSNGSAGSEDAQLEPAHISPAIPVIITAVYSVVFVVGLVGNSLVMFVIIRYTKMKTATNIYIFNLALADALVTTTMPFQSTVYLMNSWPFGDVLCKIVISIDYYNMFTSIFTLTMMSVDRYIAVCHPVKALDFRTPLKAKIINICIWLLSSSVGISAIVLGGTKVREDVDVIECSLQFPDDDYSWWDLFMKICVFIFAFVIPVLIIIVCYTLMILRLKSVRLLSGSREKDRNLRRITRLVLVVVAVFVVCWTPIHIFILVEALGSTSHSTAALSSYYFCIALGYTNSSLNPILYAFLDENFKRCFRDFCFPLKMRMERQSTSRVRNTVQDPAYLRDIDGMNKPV

[9] = target: T6, recombinant human κ-opioid receptor; assay: […]-GTPγS binding functional assay; type: biochemical; conditions: antagonist mode, against agonist
[10] = target: T5, rat recombinant δ-opioid receptor; assay: […]-GTPγS binding functional assay; type: biochemical
[11] = target: T6, recombinant human κ-opioid receptor; assay: radioligand displacement, [3H]-U-69, […]; type: binding
[12] = target: T3, recombinant human δ-opioid receptor; assay: […]-GTPγS binding functional assay; type: biochemical; conditions: antagonist mode, against agonist
[13] = target: T4, recombinant human μ-opioid receptor; assay: […]-GTPγS binding functional assay; type: biochemical; conditions: antagonist mode, against agonist
[14] = target: T2, rat recombinant κ-opioid receptor; assay: […]-GTPγS binding functional assay; type: biochemical; remark: listed apart in the source
[15] = target: T4, recombinant human μ-opioid receptor; assay: […]-GTPγS binding functional assay; type: biochemical
[16] = target: T2, rat recombinant κ-opioid receptor; assay: […]-GTPγS binding functional assay; type: biochemical; conditions: antagonist mode, against agonist
[17] = target: T5, rat recombinant δ-opioid receptor; assay: radioligand displacement, [3H]-DADLE; type: binding
How it was run: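 δ-Opioid receptor sites labelled with [³H]-DADLE and displaced by test compound. The IC₅₀ is the concentration inhibiting 50% of specific binding. Ki = IC₅₀/(1 + L/Kd), where L is the radioligand concentration and the radioligand Kd comes from Scatchard plot analysis. Duplicate measurements in two or three independent experiments; data where fitting failed were excluded.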

[18] = target: T1, rat recombinant μ-opioid receptor; assay: […]-GTPγS binding functional assay; type: biochemical; conditions: antagonist mode, against agonist

T2 sequence (P34975 whole entry): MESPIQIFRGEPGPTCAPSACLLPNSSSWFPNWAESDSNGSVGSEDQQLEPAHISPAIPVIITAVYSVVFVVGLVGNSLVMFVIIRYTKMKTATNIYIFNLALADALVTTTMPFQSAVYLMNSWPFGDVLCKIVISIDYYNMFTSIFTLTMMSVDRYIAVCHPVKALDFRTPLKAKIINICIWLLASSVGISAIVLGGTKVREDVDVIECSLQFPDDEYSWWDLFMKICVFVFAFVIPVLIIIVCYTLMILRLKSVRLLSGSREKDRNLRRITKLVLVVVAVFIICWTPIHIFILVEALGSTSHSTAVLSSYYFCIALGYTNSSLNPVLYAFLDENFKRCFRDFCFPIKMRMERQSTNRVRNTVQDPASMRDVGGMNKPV
T1 sequence (P33535 whole entry): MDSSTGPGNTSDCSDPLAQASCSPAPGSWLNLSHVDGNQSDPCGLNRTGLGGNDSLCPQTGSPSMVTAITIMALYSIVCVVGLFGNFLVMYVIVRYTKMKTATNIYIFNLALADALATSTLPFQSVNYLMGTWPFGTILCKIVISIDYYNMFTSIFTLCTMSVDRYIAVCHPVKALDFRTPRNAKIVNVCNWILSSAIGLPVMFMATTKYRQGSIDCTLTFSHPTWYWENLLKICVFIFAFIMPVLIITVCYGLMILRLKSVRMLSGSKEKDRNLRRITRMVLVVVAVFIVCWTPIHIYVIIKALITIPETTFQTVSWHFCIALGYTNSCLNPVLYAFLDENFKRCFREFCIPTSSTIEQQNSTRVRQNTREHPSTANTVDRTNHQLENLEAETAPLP

With `CC(C)(NC(=O)C1=C(O)[C@@H]2Oc3c(O)ccc4c3[C@@]23CCN(CC2CC2)[C@H](C4)[C@]3(O)C1)c1nc(-c2ccccc2)no1` [naldemedine] the Ki [1] was 1.4 ± 0.24 nM, the IC50 [2] was 12.2 ± 0.57 nM and the EC50 [3] was greater than 10000 nM. It also gave an EC50 [4] greater than 10000 nM, a Ki [5] of 0.43 ± 0.08 nM and a Ki [6] of 0.34 ± 0.03 nM. The “Antagonist activity (nmol L^-1) / δ” value [7] was 0.22 ± 0.02 nmol/L, the EC50 [8] was greater than 10000 nM and the “Antagonist activity (nmol L^-1) / κ” value [9] was 0.44 nmol/L. For the same compound, the EC50 [10] was greater than 10000 nM, the Ki [11] was 0.94 nM and the “Antagonist activity (nmol L^-1) / δ” value [12] was 0.27 ± 0.03 nmol/L. For the same compound, the “Antagonist activity (nmol L^-1) / μ” value [13] was 0.50 ± 0.05 nmol/L, the EC50 [14] was greater than 10000 nM and the EC50 [15] was greater than 10000 nM. The “Antagonist activity (nmol L^-1) / κ” value [16] was 0.49 ± 0.02 nmol/L, the Ki [17] was 0.96 ± 0.06 nM and the “Antagonist activity (nmol L^-1) / μ” value [18] was 0.56 ± 0.02 nmol/L.
